Laboratory results: ChEMBL document CHEMBL1154069, “Active site directed docking studies: synthesis and pharmacological evaluation of cis-2,6-dimethyl piperidine sulfonamides as inhibitors of acetylcholinesterase” (Eur J Med Chem, 2009)
Activity calls are given as the source filed them. The rule behind the calls is not given here.

How the values were obtained:
[1] = molecular target: T1, Acetylcholinesterase (Rattus norvegicus, UniProt P37136); test: Inhibition of Wistar rat brain homogenate AChE by Ellman's assay
T1 sequence (P37136 whole entry): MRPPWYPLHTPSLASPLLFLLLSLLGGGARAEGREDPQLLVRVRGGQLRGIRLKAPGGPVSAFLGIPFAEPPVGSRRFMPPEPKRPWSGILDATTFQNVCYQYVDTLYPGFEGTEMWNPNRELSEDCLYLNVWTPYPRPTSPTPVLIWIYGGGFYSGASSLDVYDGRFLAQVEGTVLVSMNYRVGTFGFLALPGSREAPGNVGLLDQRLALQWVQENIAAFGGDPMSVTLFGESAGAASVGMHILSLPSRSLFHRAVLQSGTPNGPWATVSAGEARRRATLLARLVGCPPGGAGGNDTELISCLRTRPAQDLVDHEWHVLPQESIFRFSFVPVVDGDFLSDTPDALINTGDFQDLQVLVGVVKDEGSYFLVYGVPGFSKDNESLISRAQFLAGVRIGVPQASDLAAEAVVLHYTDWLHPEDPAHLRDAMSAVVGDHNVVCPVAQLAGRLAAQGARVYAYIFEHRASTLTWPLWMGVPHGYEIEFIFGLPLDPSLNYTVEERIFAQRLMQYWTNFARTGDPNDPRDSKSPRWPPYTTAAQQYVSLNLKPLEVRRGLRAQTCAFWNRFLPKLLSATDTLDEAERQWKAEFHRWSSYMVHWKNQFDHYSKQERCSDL
Outline: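 Enzyme from Wistar rat brain homogenised 5 min in 0.1 M KH2PO4 pH 8; protein by Lowry (BSA standard). Inhibitor preincubated 10 min with enzyme, buffer and DTNB before adding acetylthiocholine iodide (fresh, pH 7 phosphate). A412 read every 1 min for 10 min at 37 °C. Activity as percentage of uninhibited enzyme; duplicates, means reported.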

[2] = molecular target: Acetylcholinesterase (Homo sapiens, UniProt P22303); test: Inhibition of human serum AChE by Ellman's assay
[3] = molecular target: Acetylcholinesterase (Electrophorus electricus, UniProt O42275); test: Inhibition of electric eel AChE by Ellman's method
Outline: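 Commercial electric eel enzyme assayed like rat brain AChE: inhibitor, buffer and DTNB preincubated 10 min, acetylthiocholine iodide added, A412 followed each minute over 10 min at 37 °C. Percentage inhibition versus uninhibited activity at varied concentrations; duplicates averaged. Neostigmine reference 25–500 nM.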

[4] = system: Rattus norvegicus; test: Antiamnesic activity against scopolamine-induced memory loss in rat assessed as basal latency to reach shock free zone 1 at 0.1 mg/kg, ip; type: functional; settings: route intraperitoneal
[5] = system: Rattus norvegicus; test: Antiamnesic effect against scopolamine-induced memory loss in rat assessed as basal latency to reach shock free zone 2 at 0.1 mg/kg, ip; type: functional; settings: route intraperitoneal
[6] = system: Rattus norvegicus; test: Antiamnesic activity against scopolamine-induced memory loss in rat assessed as basal latency to reach shock free zone 3 at 0.1 mg/kg, ip; type: functional; settings: route intraperitoneal
[7] = system: Rattus norvegicus; test: Antiamnesic activity against scopolamine-induced acquisition memory loss in rat assessed as times of step-down at 0.1 mg/kg, ip by step-down passive avoidance test; type: functional; settings: route intraperitoneal
[8] = system: Rattus norvegicus; test: Antiamnesic activity against scopolamine-induced memory loss in rat assessed as reversal of number of mistakes made in 15 min at 0.1 mg/kg, ip; type: functional, organism-based; design: dose 0.1 mg/kg

Chain of Acetylcholinesterase (Electrophorus electricus, UniProt O42275) (O42275 whole entry): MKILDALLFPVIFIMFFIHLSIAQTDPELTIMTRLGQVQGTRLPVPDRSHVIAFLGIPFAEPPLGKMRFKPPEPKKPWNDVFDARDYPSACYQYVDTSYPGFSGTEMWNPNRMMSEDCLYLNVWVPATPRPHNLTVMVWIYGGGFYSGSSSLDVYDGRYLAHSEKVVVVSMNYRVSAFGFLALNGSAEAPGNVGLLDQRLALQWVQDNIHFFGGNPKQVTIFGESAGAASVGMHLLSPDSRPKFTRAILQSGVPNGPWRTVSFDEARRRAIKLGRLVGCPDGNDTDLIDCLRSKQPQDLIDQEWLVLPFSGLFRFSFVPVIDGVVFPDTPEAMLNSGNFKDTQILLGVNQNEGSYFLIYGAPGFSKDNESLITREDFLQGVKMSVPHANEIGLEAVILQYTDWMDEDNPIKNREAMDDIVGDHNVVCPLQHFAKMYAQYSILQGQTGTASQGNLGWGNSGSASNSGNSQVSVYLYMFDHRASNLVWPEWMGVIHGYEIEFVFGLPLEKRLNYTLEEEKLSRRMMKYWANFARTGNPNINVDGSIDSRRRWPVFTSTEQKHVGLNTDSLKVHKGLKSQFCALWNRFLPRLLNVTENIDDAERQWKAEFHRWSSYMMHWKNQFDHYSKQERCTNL
Chain of Acetylcholinesterase (Homo sapiens, UniProt P22303) (P22303 whole entry): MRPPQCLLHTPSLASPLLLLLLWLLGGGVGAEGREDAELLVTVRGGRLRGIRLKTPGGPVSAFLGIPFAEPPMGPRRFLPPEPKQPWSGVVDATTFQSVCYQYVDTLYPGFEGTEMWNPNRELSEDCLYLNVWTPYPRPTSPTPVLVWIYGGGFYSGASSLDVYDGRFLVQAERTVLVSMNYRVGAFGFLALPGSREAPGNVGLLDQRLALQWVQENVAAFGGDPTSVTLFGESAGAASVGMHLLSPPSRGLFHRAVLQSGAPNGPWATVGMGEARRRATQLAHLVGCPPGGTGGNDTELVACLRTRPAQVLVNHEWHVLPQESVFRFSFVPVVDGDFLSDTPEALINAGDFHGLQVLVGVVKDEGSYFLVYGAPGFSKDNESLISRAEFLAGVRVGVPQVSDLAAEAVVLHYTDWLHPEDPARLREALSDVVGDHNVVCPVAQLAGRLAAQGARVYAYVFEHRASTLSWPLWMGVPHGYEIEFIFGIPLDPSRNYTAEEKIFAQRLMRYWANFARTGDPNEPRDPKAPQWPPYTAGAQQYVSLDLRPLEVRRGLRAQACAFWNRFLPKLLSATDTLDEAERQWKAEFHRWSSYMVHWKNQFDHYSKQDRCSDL

SMILES	IC50 [1] [nM]	IC50 [2] [nM]	IC50 [3] [nM]	Activity [4] [s]	Activity [5] [s]	Activity [6] [s]	Activity [7] [times]	Activity [8]
C[C@@H]1CCC[C@H](C)N1S(=O)(=O)c1cccc([N+](=O)[O-])c1	186	192	200	22	6	4	4	Active
C[C@@H]1CCC[C@H](C)N1S(=O)(=O)c1ccccc1[N+](=O)[O-]	195	185	180	17	5	0.9	2	Active
Cc1ccc(S(=O)(=O)N2[C@H](C)CCC[C@@H]2C)cc1	362	368	365	27	8	5	4	
C[C@@H]1CCC[C@H](C)N1S(=O)(=O)c1cc(Cl)ccc1Cl	75	90	81	16	4	0.8	2	Active
C[C@@H]1CCC[C@H](C)N1S(=O)(=O)c1ccc(Cl)cc1	325	318	312	25	8	5	3	
C[C@@H]1CCC[C@H](C)N1S(=O)(=O)c1ccc([N+](=O)[O-])cc1	1200	1150	1210	34	9	7	3	
C[C@@H]1CCC[C@H](C)N1S(C)(=O)=O	85	75	90	20	4	0.7	2	Active
C[C@@H]1CCC[C@H](C)N1S(=O)(=O)c1ccc(C(C)(C)C)cc1	463	458	450	28	9	6	4	
C[C@@H]1CCC[C@H](C)N1S(=O)(=O)c1ccccc1	362	392	388	26	7	4	4	
CN(C)C(=O)Oc1cccc([N+](C)(C)C)c1 [NEOSTIGMINE BROMIDE]	40		53					
